Source: PubChem BioAssay
Shown are actives, neighbours in structure and some others; about 7.9% of the full set was active somewhere.
D1 mod = D1 CRE-luciferase signal change, two-sided – cell-based, HEK293 D1, dopamine EC30, D1 allosteric modulator project, primary screen; B-score at 10 µM; D(1A) dopamine receptor (Homo sapiens), P21728; actives 5.9% (n = 58,000); dopamine EC30 potentiation; actives deviate in either direction;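 active means luminescence count or its row- and column-corrected plate score outside the 99.7% band of the plate's sample wells, on either side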
JNK3 blocker = JNK3 kinase activity inhibitors, primary screen, biochemical, human, purified enzyme; Mitogen-activated protein kinase 10 (Homo sapiens), P53779; HTS; inhibition, % at 8 µM; actives 0.61% (n = 60,000); in the data active means inhibition above about 17%;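 further: 0% = DMSO and 100% = reference inhibitor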
Target sequence (P53779 whole entry, looked up): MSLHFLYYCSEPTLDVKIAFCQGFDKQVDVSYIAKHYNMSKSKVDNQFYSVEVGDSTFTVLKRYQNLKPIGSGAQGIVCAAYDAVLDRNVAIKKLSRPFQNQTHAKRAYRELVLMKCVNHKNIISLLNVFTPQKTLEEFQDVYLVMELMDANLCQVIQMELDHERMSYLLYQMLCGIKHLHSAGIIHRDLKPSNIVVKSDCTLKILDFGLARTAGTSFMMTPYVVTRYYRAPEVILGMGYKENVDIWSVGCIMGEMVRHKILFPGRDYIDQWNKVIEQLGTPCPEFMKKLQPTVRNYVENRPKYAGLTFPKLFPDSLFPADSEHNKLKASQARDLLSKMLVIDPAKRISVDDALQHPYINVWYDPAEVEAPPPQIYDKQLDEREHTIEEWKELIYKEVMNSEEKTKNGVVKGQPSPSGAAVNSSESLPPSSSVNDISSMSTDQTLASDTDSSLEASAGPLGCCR
SF-1 act = activators of human SF-1, primary screen, cell-based, CHO-K1, Gal4-SF-1 LBD, luciferase luminescence. CHO-K1 Gal4-SF-1 LBD luciferase reporter; % increase over DMSO SF-1-specific signal. activation, % at 10 µM. actives 1.9% (n = 65,000). AID 522, 2006;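 active means activation above the mean activation of all tested compounds plus 3 SD, cut at about 50% in these data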
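Compound – one dose, 10 µM compound, 1% DMSO · Test system – transient Gal4-SF-1 LBD reporter, CHO-K1 · Input – 4,000 cells in each well · Read-out basis – percent activation relative to DMSO median and mock-transfected background · Replicates – single measurement per compound · Technique – steady-glow luciferase luminescence, read after 15 min reagent incubation · Timing – 20 h compound treatment, 37 °C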
RORA act = activators of orphan receptor RORA, primary screen, cell-based, luminescence; AID 560, 2006; activation, % at 10 µM; actives 1.5% (n = 65,000); CHO-K1 Gal4-RORA LBD luciferase reporter; percent increase over mock-subtracted basal signal;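 active means activation above the mean of all tested compounds plus 3 SD, cut at about 49% in these data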;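 further: 0% = DMSO-treated RORA cells and 100% = added signal equal to DMSO minus mock-transfected cells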
HEK293 NFkB inh = inhibitors of PMA/ionomycin-induced NF-kB reporter, primary screen, antigen receptor NF-kB inhibitor project, cell-based, HEK-293 luciferase reporter, luminescence; actives 0.21% (n = 62,000); inhibition, % at 3 µM; AID 465, 2006; HEK-293 NF-kB luciferase reporter;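 active means inhibition above the mean of all tested compounds plus 3 SD, cut at about 40% in these data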;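 further: 0% = stimulated DMSO wells and 100% = 10 µM reference inhibitor 5653914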
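System: NF-kB luciferase reporter HEK-293 cells | Replication: Single test | Control set: DMSO vs reference inhibitor | Evaluation: % inhibition | Schedule: 1 h pretreatment, 16 h stimulation, 37 °C | Probe or stimulus: PMA with ionomycin | Compound dosing: One dose, 3 µM | Detection: Luciferase luminescence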
D1 PAM confirm = D1 receptor positive allosteric modulators, retest, confirmation, cell-based, HEK293 D1, CRE-luciferase, duplicate; shares compounds with D1 mod; dopamine EC30 potentiation; active compounds read high; luminescence at 10 µM; actives 88% (n = 2,200);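 active means luminescence in either of two replicates above the same-plate mean plus 3 SD of the low-dose dopamine control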
D1 ag no DA = D1 receptor agonism without dopamine, confirmation, mechanism study for D1 allosteric modulator project, cell-based, HEK293 D1, CRE-luciferase, secondary assay 1. AID 646, 2007. luminescence, no dopamine; active compounds read high. shares compounds with D1 mod. actives 0.8% (n = 1,900). luminescence at 10 µM; in the data active means luminescence above about 3900
Isoprot counter = alters isoproterenol CRE-luciferase response in HEK293 cells | actives 63% (n = 2,200) | AID 647 | calls only at 10 µM | shares compounds with D1 mod | HEK293 D1 CRE-luciferase, isoproterenol EC30 counter-screen;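 active means luminescence in either replicate above plate mean of wells with a partly effective reference agonist dose plus 3 SD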;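 further: isoproterenol raises cAMP through native beta-adrenoceptor Gs so signal bypasses D1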
Starred values were filed as active, the others as inactive.

`Cc1cccc(N2CCN(C(=O)C3CCCN(S(=O)(=O)c4cccc5cccnc45)C3)CC2)c1C` (stereo not given) gave D1 mod -1.7, JNK3 blocker 5, SF-1 act 4, RORA act 18 and HEK293 NFkB inh 19.
For CC(c1ccccc1)N1C(=O)CC(Sc2ncccc2C(=O)O)C1=O (stereo not given) the results were D1 mod -0.36, JNK3 blocker -4, SF-1 act 1, RORA act -7 and HEK293 NFkB inh 7.
For Cc1cc(-n2nc(C)cc2C)nc(N)n1 the results were D1 mod 5.6*, JNK3 blocker 3, SF-1 act 4, RORA act -8, HEK293 NFkB inh 5, D1 PAM confirm 10308* and Isoprot counter active.
`Cc1ccc(S(=O)(=O)N2CCOCC2)cc1C(=O)OCC(=O)N1CCc2ccccc2C1` gave D1 mod -0.45, JNK3 blocker 7, SF-1 act 9, RORA act -4 and HEK293 NFkB inh 13.
`Cc1cc(-c2ccco2)n(-c2ccccc2)n1` gave D1 mod 5.9*, JNK3 blocker -1, SF-1 act -9, RORA act -10, HEK293 NFkB inh 8, D1 PAM confirm 13928*, D1 ag no DA 1688 and Isoprot counter active.
`CCOC(=O)N1CCN(C(=O)C(C)(C)Oc2ccc(Cl)cc2)CC1` gave D1 mod 1.9*, JNK3 blocker -3, SF-1 act -15, RORA act 18, HEK293 NFkB inh 16, D1 PAM confirm 7408*, D1 ag no DA 1572 and Isoprot counter inactive.
CN(Cc1ccccc1)c1nc2c(c(=O)[nH]c(=O)n2C)n1C was read as D1 mod -0.12, JNK3 blocker -2, SF-1 act 13, RORA act -2 and HEK293 NFkB inh 5.
CC(=O)NC(Cc1ccc(F)cc1)C(=O)N1CCN(C(=O)NCc2ccccc2)CC1 (stereo not given) was read as D1 mod 0.26, JNK3 blocker -1, SF-1 act 20, RORA act 0 and HEK293 NFkB inh 7.
For Cc1ccc(Cn2ncc3c(N4CCCC4)ncnc32)cc1 the results were D1 mod 2.7*, JNK3 blocker -2, SF-1 act 1, RORA act -9, HEK293 NFkB inh 3, D1 PAM confirm 10768*, D1 ag no DA 1564 and Isoprot counter active.
`CCOC(=O)c1cccc(NC(=O)C(NS(=O)(=O)c2ccc3c(c2)CCN3C(C)=O)C(C)C)c1` (stereo not given) gave D1 mod 0.57, JNK3 blocker 1, SF-1 act -5, RORA act -21 and HEK293 NFkB inh -9.
COc1ccc(C)cc1NC(=O)CSc1nnnn1Cc1ccccc1 was read as D1 mod 0.38, JNK3 blocker -4, SF-1 act 7, RORA act 17 and HEK293 NFkB inh 9.
`COc1ccc(Cn2c(N)c(C#N)c3nc4ccccc4nc32)cc1OC` gave D1 mod 5.1*, JNK3 blocker -1, SF-1 act 18, RORA act 13, D1 PAM confirm 11232*, D1 ag no DA 1656 and Isoprot counter active.
CC(C)C(=O)Nc1ccc(NC(=O)c2ccco2)cn1 was read as D1 mod 0.98, JNK3 blocker 7, SF-1 act 29, RORA act 5 and HEK293 NFkB inh -2.
`CCn1c(=O)c(C(=O)NCc2ccc(OC)c(OC)c2)c(O)c2ccccc21` gave D1 mod -0.0011, JNK3 blocker -6, SF-1 act 10, RORA act -4 and HEK293 NFkB inh 13.
For COc1cccc(OC)c1OCC(O)CN1CCN(c2ccccc2)CC1 (stereo not given) the results were D1 mod -2.9, JNK3 blocker 5, SF-1 act -6, RORA act -7 and HEK293 NFkB inh -1.
For COc1ccc(CSc2nnnn2Cc2ccccc2)cc1OC the results were D1 mod 3.6*, JNK3 blocker -3, SF-1 act -14, RORA act -12, HEK293 NFkB inh 14, D1 PAM confirm 15068*, D1 ag no DA 1692 and Isoprot counter active.
For c1ccc(-c2oc3ncnc(NCCCn4ccnc4)c3c2-c2ccccc2)cc1 the results were D1 mod 3.8*, JNK3 blocker 2, SF-1 act 8, RORA act 25, HEK293 NFkB inh 18, D1 PAM confirm 9476*, D1 ag no DA 1872 and Isoprot counter active.
Screening Clc1ccc(Cn2ncc3c(N4CCCC4)ncnc32)cc1 returned D1 mod 4.7*, JNK3 blocker 4, SF-1 act -1, RORA act -26, HEK293 NFkB inh 12, D1 PAM confirm 13228*, D1 ag no DA 1420 and Isoprot counter active.
OCCNc1nc(C2CC2)nc2c1nnn2Cc1ccccc1Cl was read as D1 mod 8.9*, JNK3 blocker -3, SF-1 act -3, RORA act -4, HEK293 NFkB inh 3, D1 PAM confirm 14928*, D1 ag no DA 1728 and Isoprot counter inactive.
For O=C(CCN1C(=O)c2ccccc2C1=O)Nc1ccc(S(=O)(=O)N2CCOCC2)cc1 the results were D1 mod -0.064, JNK3 blocker -1, SF-1 act -10, RORA act -10 and HEK293 NFkB inh 4.
For CC(=O)Nc1cc(S(=O)(=O)C(F)(F)F)ccc1Cl the results were D1 mod 0.022, JNK3 blocker 5, SF-1 act -6, RORA act -19 and HEK293 NFkB inh 12.
Screening CCCCn1c(NC(C)=O)c(C#N)c2nc3ccccc3nc21 returned D1 mod 3.8*, JNK3 blocker 6, SF-1 act -8, RORA act -17, HEK293 NFkB inh 19, D1 PAM confirm 11192*, D1 ag no DA 1596 and Isoprot counter inactive.
Screening Cc1cc(Oc2ccccc2)nc(-c2ccccc2O)n1 returned JNK3 blocker 3, SF-1 act 3, RORA act 9 and HEK293 NFkB inh 3.
`COc1ccc(-n2nc3ccccc3n2)cc1` gave D1 mod 3.2*, JNK3 blocker 14, SF-1 act 33, RORA act 19, HEK293 NFkB inh -4, D1 PAM confirm 10504*, D1 ag no DA 1592 and Isoprot counter inactive.
